Reference: paper PMC11059122 (iScience, 2024)
Like-named read-outs stand apart in the source and are kept apart here.

What was measured:
[1] = tested on: MM.1S cells; assay: MM.1S cell viability; assay type: cell-based, human
[2] = tested on: p53 in MM.1S cells; assay: Time course of p53 levels in MM.1S cells; assay type: cell-based, human; conditions: for maximum increase of p53 above DMSO-treated cells: time course 2-24 h
How it was run: (§1)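 MM.1S cells (RPMI 1640, 10% FBS, 1% L-glutamine) treated with test compound and sampled over a time course. Lysis in RIPA 30 min at 4°C, centrifugal clarification, BCA normalisation, reducing SDS-PAGE and immunoblot for p53 and p21. Chemiluminescent detection, densitometric band quantification; signal relative to DMSO-treated cells, mean ± standard deviation.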

[3] = tested on: RKO-E6 cells; assay: RKO-E6 cell viability; assay type: cell-based, human
[4] = tested on: RKO cells; assay: RKO cell viability; assay type: cell-based; conditions: Homo sapiens, 72 h, read-out: RKO IC50
[5] = tested on: p21 in MM.1S cells; assay: Time course of p21 levels in MM.1S cells; assay type: cell-based, human; conditions: time course 2-24 h
How it was run: as §1

[6] = tested on: MRC5 cells; assay: MRC5 live-cell imaging; assay type: cell-based, human; conditions: 1 μM
How it was run: (§2)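 IncuCyte S3 real-time growth, 4× objective: MRC5 (EMEM + 10% FBS, 4,000 cells/well) or MM.1S (RPMI 1640 + 10% FBS, 24,000 cells/well) seeded overnight, then exposed to test compound, idasanutlin or DMSO. Images every 6 h for 120 h from treatment start; growth expressed as phase object confluence.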

[7] = tested on: MM.1S cells; assay: MM.1S live-cell imaging; assay type: cell-based, human; conditions: 1 μM, 5 days
How it was run: as §2

[8] = tested on: MCL1 in OCI-AML3 cells; assay: MCL1 levels in OCI-AML3 cells; assay type: cell-based, human; conditions: OCI-AML3, 1 μM each, 4 h, Western blot
How it was run: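 OCI-AML-3 cells (RPMI 1640 + 20% FBS) exposed to test compound, venetoclax, or both co-dosed; sampled 4 h post treatment. RIPA lysis 30 min at 4°C, centrifugal clarification, BCA protein assay, reducing SDS-PAGE, immunoblot with extended-duration chemiluminescent substrate; bands quantified by densitometry. Mean ± standard deviation.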

[9] = tested on: MM.1S tumors; assay: MM.1S cell-line-derived xenograft mouse model; assay type: in vivo
How it was run: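 Female CB-17 SCID mice (6-9 wk, 18-23 g) implanted s.c. in right flank with 5×10⁶ MM.1S cells in PBS/Matrigel 50/50. Randomised at mean tumour ~105 mm³; test compound by oral gavage; tumour and body weight measured twice weekly. Final-day urine at three intervals, diluted 1:50, mouse MIC-1 ELISA (OD450 minus OD570, standard curve). Tumours harvested 2 h post last dose, RIPA-homogenised, p53/p21 Western blot.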

[10] = biological target: recombinant human USP7 (Homo sapiens, UniProt Q93009); assay: In vitro USP7 activity assay; assay type: biochemical
recombinant human USP7, sequence (Q93009 whole entry): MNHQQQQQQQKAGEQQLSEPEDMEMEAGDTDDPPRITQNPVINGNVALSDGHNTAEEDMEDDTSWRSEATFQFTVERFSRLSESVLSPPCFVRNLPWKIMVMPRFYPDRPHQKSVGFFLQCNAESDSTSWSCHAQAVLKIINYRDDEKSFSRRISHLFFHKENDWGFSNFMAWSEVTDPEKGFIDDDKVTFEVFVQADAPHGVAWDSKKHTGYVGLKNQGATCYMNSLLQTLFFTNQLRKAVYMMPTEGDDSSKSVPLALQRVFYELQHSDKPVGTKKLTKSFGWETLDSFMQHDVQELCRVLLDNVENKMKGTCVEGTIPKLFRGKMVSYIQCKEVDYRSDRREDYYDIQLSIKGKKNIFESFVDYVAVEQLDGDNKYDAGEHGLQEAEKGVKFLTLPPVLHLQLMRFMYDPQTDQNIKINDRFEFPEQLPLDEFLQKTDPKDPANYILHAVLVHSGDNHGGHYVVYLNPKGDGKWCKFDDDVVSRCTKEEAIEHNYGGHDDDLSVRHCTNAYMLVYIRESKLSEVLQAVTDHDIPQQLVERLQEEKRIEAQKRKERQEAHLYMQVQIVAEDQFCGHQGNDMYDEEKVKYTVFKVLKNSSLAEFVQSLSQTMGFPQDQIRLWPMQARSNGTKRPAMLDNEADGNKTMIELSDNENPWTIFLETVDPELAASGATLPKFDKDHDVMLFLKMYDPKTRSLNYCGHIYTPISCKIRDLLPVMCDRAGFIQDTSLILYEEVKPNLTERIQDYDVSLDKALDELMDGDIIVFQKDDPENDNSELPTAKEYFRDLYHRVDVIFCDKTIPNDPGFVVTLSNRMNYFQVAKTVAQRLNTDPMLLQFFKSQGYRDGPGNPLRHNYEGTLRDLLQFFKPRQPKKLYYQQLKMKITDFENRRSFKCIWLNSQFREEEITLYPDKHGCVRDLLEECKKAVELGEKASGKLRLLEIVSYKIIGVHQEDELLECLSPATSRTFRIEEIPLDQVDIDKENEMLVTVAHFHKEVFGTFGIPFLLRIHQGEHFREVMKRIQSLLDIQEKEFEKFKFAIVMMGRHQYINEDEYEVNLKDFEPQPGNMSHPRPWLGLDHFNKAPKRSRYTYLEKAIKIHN
How it was run: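 Test compound, 4-fold 10-point series from 2.5 µM top, pre-incubated 30 min at room temperature with 167 pM Sf21-baculovirus-expressed human USP7 in 20 mM HEPES pH 7.3, 150 mM NaCl, 1 mM TCEP, 125 µg/mL BSA, 0.4% DMSO. Ubiquitin-rhodamine added to 160 nM final; reaction 90 min at room temperature, acetic acid stop. Fluorescence 485/520 nm. % inhibition vs DMSO and no-enzyme controls; IC50 from curve fit; triplicate.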

[11] = tested on: p53 levels in MM.1S cells; assay: Meso Scale Discovery total p53 assay in MM.1S cells; assay type: cell-based; conditions: Homo sapiens, MM1.S, 4 h, read-out: MM.1S p53 EC50
How it was run: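 MM.1S cells plated at 1×10⁶/well overnight, then exposed 4 h to test compound, 4-fold 9-point series spanning 20 µM to 0.0003 µM, or DMSO (0.1% final). Total p53 in whole-cell lysate measured by Meso Scale Discovery immunoassay kit. p53 signal plotted against concentration and fitted for EC50.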

[12] = tested on: MV4-11 tumors; assay: MV4-11 cell-line-derived xenograft mouse model; assay type: in vivo; conditions: for tumor growth inhibition: MV4-11 tumors, oral, 24 days
How it was run: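 Female CB-17 SCID mice (6-9 wk, 18-23 g) implanted s.c. in right flank with 10×10⁶ MV4-11 cells in PBS/Matrigel 50/50. Oral gavage dosing; tumour and body weight twice weekly. Final-day urine collected at three intervals, diluted 1:50, mouse MIC-1 ELISA (OD450 minus OD570, standard curve). Tumours removed 4 h after last dose, RIPA-homogenised, p53 and p21 by Western blot.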

[13] = tested on: 44 DUBs (DUBprofiler panel); assay: DUB selectivity profiling; assay type: biochemical; conditions: 10 μM compound
[14] = tested on: p53 WT cell lines; assay: Cellular viability assays of p53 WT cell lines; assay type: cell-based; conditions: read-out: IC50 in cellular viability assays of p53 WT cell lines
[15] = tested on: p53 WT cell lines; conditions: read-out: IC50 in cellular viability assays of p53 WT cell lines; cited from earlier work
[16] = MM.1S CDX, 2 h post final dose, Western blot
[17] = MV4-11 CDX, 4 h post final dose, Western blot

## COc1cc(C(=O)O)ccc1NC(=O)[C@@H]1N[C@@H](CC(C)(C)C)[C@](C#N)(c2ccc(Cl)cc2F)[C@H]1c1cccc(Cl)c1F [Idasanutlin, reference compound]
[1]; three days, CTG
  inhibition of MM1.S cell viability compared with FX1-5303: equipotently
[2]
  p53 elevation after 24h of treatment: approximately 14 fold
  maximum increase of p53 above DMSO-treated cells: approximately 20 fold
[3]
  shift of IC50 in RKO-E6 cells relative to the parental RKO cell line: over 50 fold
[4]
  IC50: 170 nM
[5]
  maximum increase of p21 above DMSO-treated cells: ~80 fold
[6]
  increase in cell confluency over the 5-day time course: less than 10%
[7]
  growth of the MM.1S cancer cell line: fully inhibited growth

## CC1(C)CCC(CN2CCN(c3ccc(C(=O)NS(=O)(=O)c4ccc(NCC5CCOCC5)c([N+](=O)[O-])c4)c(Oc4cnc5[nH]ccc5c4)c3)CC2)=C(c2ccc(Cl)cc2)C1 [Venetoclax]
[8]
  effect on MCL1 levels: increase in MCL1 levels

## O=C1CCC(=O)N1Cc1cc2nccc(-c3cc(Cl)cc4c3N([C@@H]3CNC5(CCC5)C3)CCC4)c2s1 [FX1-5303, (S)-1-((7-(6-chloro-1-(5-azaspiro[3.4]octan-7-yl)-1,2,3,4-tetrahydroquinolin-8-yl)thieno[3,2-b]pyridin-2-yl)methyl)pyrrolidine-2,5-dione]
[9]; [16]
  p21 levels in tumors vs untreated mice: significantly higher
  p53 levels in tumors: elevated
[9]; MM.1S CDX, day 24, three time periods, ELISA
  MIC-1 in urine: elevated levels
[9]; MM.1S and MV4-11 CDX mouse models, oral dosing
  tolerability: generally well-tolerated
[9]; MM.1S tumors, 30 mg/kg twice daily, oral, 24 days
  tumor growth inhibition: 95%
[10]
  IC50: 0.29 nM
[1]; Homo sapiens, MM1.S, 72 h, read-out: MM.1S viability IC50
  IC50: 15 nM
[11]
  EC50: 5.6 nM
[12]; [17]
  p21 levels in tumors vs untreated mice: significantly higher
  p53 levels in tumors: elevated
[12]; MV4-11 CDX, day 24, three time periods, ELISA
  MIC-1 in urine: elevated levels
[12]; 30 mg/kg twice daily
  tumor growth inhibition: 68%
[12]; 40 mg/kg twice daily
  tumor growth inhibition: 72%
[2]
  time of peak p53 levels after treatment: 2 to 6 h
  p53 elevation after 24h of treatment: returns nearly to basal levels
  maximum increase of p53 above DMSO-treated cells: approximately 3 fold
[3]
  shift of IC50 in RKO-E6 cells relative to the parental RKO cell line: essentially unchanged
[13]
  inhibition in a panel of 44 DUBs: only USP7 was inhibited
[4]
  IC50: 3400 nM
[5]
  maximum increase of p21 above DMSO-treated cells: ~6 fold
[6]
  increase in cell confluency over the 5-day time course: increased monotonically
[7]
  growth of the MM.1S cancer cell line: fully inhibited growth
[14]
  IC50: < 50 nM

## CC(=O)c1cc([N+](=O)[O-])c(Sc2ccc(F)cc2F)s1 [P22077]
[15]
  IC50: > 1000 nM
